ChEMBL document CHEMBL3351355, “Structure-affinity/activity relationships of 1,4-dioxa-spiro[4.5]decane based ligands at α1 and 5-HT1A receptors” (Eur J Med Chem, 2014)

Key:
[1] = organism: Rattus norvegicus; experiment: Selectivity ratio of Kb for alpha1D adrenoceptor in Wistar rat thoracic aorta to Kb for alpha1A adrenoceptor in Wistar rat vas deferans; type: tissue-based
[2] = target: T1, Alpha-1A adrenergic receptor (Rattus norvegicus) (UniProt P43140); experiment: Antagonist activity at alpha1A adrenoceptor in Wistar rat vas deferans assessed as noradrenaline-induced contractions after 30 mins
T1 sequence (whole entry): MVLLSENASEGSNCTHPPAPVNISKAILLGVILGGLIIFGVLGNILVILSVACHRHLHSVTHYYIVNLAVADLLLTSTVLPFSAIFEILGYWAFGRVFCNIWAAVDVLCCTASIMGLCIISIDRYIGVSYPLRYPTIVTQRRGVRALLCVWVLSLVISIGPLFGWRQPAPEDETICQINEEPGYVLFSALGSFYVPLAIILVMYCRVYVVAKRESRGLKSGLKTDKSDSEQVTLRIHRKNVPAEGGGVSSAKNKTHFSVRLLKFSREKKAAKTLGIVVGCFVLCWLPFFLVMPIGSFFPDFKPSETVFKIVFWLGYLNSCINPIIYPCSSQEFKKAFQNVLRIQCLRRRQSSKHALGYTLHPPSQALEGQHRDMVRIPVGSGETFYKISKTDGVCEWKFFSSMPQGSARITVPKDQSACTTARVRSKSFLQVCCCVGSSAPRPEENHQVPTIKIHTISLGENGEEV

[3] = target: T2, Alpha-1D adrenergic receptor (Rattus norvegicus) (UniProt P23944); experiment: Antagonist activity at alpha1D adrenoceptor in Wistar rat thoracic aorta assessed as noradrenaline-induced contractions after 30 mins
T2 sequence (whole entry): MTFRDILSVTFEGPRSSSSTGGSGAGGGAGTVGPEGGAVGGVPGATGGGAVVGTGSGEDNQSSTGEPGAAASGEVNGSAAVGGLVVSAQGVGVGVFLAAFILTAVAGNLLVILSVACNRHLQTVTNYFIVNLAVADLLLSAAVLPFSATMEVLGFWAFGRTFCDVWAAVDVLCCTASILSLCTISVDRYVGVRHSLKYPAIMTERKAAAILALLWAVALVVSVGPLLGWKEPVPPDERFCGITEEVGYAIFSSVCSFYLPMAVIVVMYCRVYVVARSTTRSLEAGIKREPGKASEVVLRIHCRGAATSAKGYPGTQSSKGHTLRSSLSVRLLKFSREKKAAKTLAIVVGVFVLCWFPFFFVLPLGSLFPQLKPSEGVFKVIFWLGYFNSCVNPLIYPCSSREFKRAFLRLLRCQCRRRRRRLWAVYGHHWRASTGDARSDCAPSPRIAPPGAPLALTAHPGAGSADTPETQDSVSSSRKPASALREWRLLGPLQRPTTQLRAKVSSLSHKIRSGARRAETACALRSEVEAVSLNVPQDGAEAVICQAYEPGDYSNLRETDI

[4] = organism: Rattus norvegicus; experiment: Selectivity ratio of Kb for alpha1B adrenoceptor in Wistar rat spleen to Kb for alpha1A adrenoceptor in Wistar rat vas deferans; type: tissue-based
[5] = target: T3, Alpha-1A adrenergic receptor (Homo sapiens, UniProt P35348); experiment: Displacement of [3H]prazosin from human recombinant alpha1A adrenoceptor expressed in CHO cells after 30 mins by liquid scintillation counting
T3 sequence (P35348 whole entry): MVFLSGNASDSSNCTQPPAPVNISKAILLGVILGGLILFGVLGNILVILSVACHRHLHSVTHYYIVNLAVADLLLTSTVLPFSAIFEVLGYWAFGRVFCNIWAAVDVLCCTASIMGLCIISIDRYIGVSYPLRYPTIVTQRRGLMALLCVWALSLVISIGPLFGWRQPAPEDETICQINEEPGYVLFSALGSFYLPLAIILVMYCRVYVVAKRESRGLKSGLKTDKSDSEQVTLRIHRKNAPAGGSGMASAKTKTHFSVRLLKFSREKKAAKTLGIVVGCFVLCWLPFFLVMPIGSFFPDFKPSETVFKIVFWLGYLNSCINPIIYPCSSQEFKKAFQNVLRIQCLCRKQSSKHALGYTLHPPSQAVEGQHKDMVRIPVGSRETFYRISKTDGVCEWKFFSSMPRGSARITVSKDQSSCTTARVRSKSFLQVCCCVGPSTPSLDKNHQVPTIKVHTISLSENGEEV

[6] = target: T4, Alpha-1B adrenergic receptor (Homo sapiens, UniProt P35368); experiment: Displacement of [3H]prazosin from human recombinant alpha1B adrenoceptor expressed in CHO cells after 30 mins by liquid scintillation counting; type: cell-based
T4 sequence (P35368 whole entry): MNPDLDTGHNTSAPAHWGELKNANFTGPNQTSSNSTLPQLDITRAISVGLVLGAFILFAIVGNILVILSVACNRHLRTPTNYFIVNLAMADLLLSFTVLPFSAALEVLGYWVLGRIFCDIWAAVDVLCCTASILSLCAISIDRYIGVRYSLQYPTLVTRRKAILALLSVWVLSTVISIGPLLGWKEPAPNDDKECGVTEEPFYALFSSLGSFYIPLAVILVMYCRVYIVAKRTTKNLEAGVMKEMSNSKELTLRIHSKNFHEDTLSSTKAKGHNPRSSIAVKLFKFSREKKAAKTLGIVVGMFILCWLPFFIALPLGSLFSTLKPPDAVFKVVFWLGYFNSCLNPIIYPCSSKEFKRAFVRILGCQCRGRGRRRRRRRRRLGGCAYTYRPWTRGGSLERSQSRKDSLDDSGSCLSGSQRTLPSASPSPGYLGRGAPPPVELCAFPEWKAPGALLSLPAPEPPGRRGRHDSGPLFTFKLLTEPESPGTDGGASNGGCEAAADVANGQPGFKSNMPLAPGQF
Summary of the method: (§1)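 CHO cells were stably transfected by electroporation with each human α1 subtype. Membranes (70 µg protein) were incubated in 50 mM Tris pH 7.4 with 0.1–0.4 nM [3H]prazosin and competitor (1 pM–1 µM) for 30 min at 25 °C. Nonspecific binding with 10 µM tamsulosin. Filtration and scintillation counting. pKi from 2–3 experiments in duplicate.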

[7] = target: T5, Alpha-1D adrenergic receptor (Homo sapiens, UniProt P25100); experiment: Displacement of [3H]prazosin from human recombinant alpha1D adrenoceptor expressed in CHO cells after 30 mins by liquid scintillation counting; type: cell-based; summary of the method: as §1
T5 sequence (P25100 whole entry): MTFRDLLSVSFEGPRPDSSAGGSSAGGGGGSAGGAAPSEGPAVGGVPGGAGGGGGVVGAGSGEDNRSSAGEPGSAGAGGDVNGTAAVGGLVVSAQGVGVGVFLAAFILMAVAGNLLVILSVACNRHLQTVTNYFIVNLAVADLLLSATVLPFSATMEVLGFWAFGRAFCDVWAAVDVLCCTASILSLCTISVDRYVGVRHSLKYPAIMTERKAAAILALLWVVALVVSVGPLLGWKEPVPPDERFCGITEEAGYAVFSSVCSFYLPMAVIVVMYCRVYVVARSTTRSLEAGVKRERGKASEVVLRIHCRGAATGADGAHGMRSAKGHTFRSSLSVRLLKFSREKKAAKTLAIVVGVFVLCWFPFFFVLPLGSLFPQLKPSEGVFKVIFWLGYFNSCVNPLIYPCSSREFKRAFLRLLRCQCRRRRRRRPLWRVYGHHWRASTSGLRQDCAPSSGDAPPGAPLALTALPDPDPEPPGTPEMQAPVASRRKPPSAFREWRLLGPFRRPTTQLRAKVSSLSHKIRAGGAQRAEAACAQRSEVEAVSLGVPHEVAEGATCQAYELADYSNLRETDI

Compound | Ratio [1] | pKb [2] | pKb [3] | Ratio [4] | Ki [5] | Ki [6] | Ki [7]
COc1ccccc1N1CCN(CC2COC3(CCOCC3)O2)CC1 (stereo not drawn) | 0.6 | 7.55 | 7.33 | 0.41 | 17 nM | 324 nM | 25.1 nM
COc1ccccc1N1CCN(CC2COC3(CCN(c4ccccc4)CC3)O2)CC1 (stereo not drawn) | 0.44 | 7.78 | 7.43 | 0.6 | 6.46 nM | 155 nM | 8.13 nM
COc1ccccc1N1CCN(CC2COC3(CCNCC3)O2)CC1 (stereo not drawn) | 0.14 | 7.74 | 6.89 | 1.09 | 49 nM | 42.7 nM | 37.2 nM
COc1ccccc1N1CCN(CC2COC3(CCN(S(=O)(=O)c4ccc(C)cc4)CC3)O2)CC1 (stereo not drawn) | 0.36 | 7.4 | 6.96 | 3.23 | 4.57 nM | 8.32 nM | 10.7 nM
COc1ccccc1N1CCN(CC2COC3(CCN(c4ccccn4)CC3)O2)CC1 (stereo not drawn) | 0.17 | 7.63 | 6.87 | 1.7 | 17.8 nM | 1000 nM | 22.9 nM
COc1ccccc1N1CCN(CC2COC3(CCSCC3)O2)CC1 (stereo not drawn) | 0.17 | 7.6 | 6.84 | 1.07 | 8.51 nM | 141 nM | 14.8 nM
COc1ccccc1N1CCN(CC2COC3(CCN(S(=O)(=O)c4ccc([N+](=O)[O-])cc4)CC3)O2)CC1 (stereo not drawn) | 1.9 | 7.74 | 8.02 | 1.02 | 5.25 nM | 110 nM | 5.75 nM
COc1ccccc1N1CCN(CC2COC3(CCN(C(C)=O)CC3)O2)CC1 (stereo not drawn) | 0.2 | 7.17 | 6.48 | 3.55 | 60.3 nM | 1000 nM | 89.1 nM
COc1ccccc1N1CCN(CC2COC3(CCN(C(=O)C4CCCN4)CC3)O2)CC1 (stereo not drawn) | 0.19 | 7.43 | 6.71 | 2.69 | 11.7 nM | 158 nM | 26.9 nM
COc1ccccc1N1CCN(CC2COC3(CCN(C(=O)c4ccc(C(F)(F)F)cc4)CC3)O2)CC1 (stereo not drawn) | 0.31 | 7.79 | 7.29 | 3.47 | 10.2 nM | 63.1 nM | 11 nM
CCCCNC(=O)N1CCC2(CC1)OCC(CN1CCN(c3ccccc3OC)CC1)O2 (stereo not drawn) | 0.81 | 7.38 | 7.29 | 1.04 | 20 nM | 240 nM | 19.1 nM
COc1ccccc1N1CCN(CC2COC3(CCN(C(=O)c4ccco4)CC3)O2)CC1 (stereo not drawn) | 0.89 | 7.43 | 7.38 | 1.82 | 21.4 nM | 158 nM | 28.2 nM
COc1ccccc1N1CCN(CC2COC3(CCN(C(=O)NC(C)(C)C)CC3)O2)CC1 (stereo not drawn) | 0.08 | 7.63 | 6.53 | 0.61 | 12.6 nM | 129 nM | 35.5 nM
COc1ccccc1N1CCN(CC2COC3(CCN(S(=O)(=O)c4cccs4)CC3)O2)CC1 (stereo not drawn) | 0.64 | 7.46 | 7.27 | 3.89 | 7.94 nM | 85.1 nM | 9.77 nM
COc1ccccc1N1CCN(CC2COC3(CCN(S(C)(=O)=O)CC3)O2)CC1 (stereo not drawn) | 0.59 | 7.41 | 7.18 | 1.12 | 18.6 nM | 363 nM | 23.4 nM
COc1ccccc1N1CCN(CC2COC3(CCN(S(=O)(=O)c4cccc([N+](=O)[O-])c4)CC3)O2)CC1 (stereo not drawn) | 1.02 | 7.97 | 7.98 | 1.48 | 3.02 nM | 69.2 nM | 0.912 nM
COc1ccccc1N1CCN(CC2COC3(CCS(=O)(=O)CC3)O2)CC1 (stereo not drawn) | 0.72 | 7.34 | 7.2 | 2.09 | 9.77 nM | 288 nM | 51.3 nM
COc1ccccc1N1CCN(CC2COC3(CCN(C(=O)C4CCCCC4)CC3)O2)CC1 (stereo not drawn) | 1.17 | 6.95 | 7.02 | 2.4 | 30.9 nM | 110 nM | 39.8 nM
COc1ccccc1N1CCN(CC2COC3(CCN(S(=O)(=O)c4ccccc4)CC3)O2)CC1 (stereo not drawn) | 0.37 | 7.48 | 7.05 | 2.88 | 7.94 nM | 85.1 nM | 12.3 nM
COc1ccccc1N1CCN(CC2COC3(CCCCC3)O2)CC1 (stereo not drawn) | 12.6 | 6.78 | 7.88 | 0.87 |  | 126 nM | > 1000 nM
COc1ccccc1N1CCN(CC2COC3(CCN(C(=O)c4ccccc4)CC3)O2)CC1 (stereo not drawn) | 0.55 | 7.71 | 7.45 | 3.02 | 10.7 nM | 67.6 nM | 20.4 nM
COc1ccccc1N1CCN(CC2COC3(CCN(S(=O)(=O)c4ccc(Cl)cc4)CC3)O2)CC1 (stereo not drawn) | 1.35 | 7.24 | 7.37 | 1.32 | 6.46 nM | 69.2 nM | 7.08 nM
